Results published in ChEMBL document CHEMBL5030505, “Assessment of NR4A Ligands That Directly Bind and Modulate the Orphan Nuclear Receptor Nurr1” (J Med Chem, 2020).
Active and inactive are the calls of the source. No cut-off for these calls is given here.

Assays:
Assay type in all cases: cell-based
[1] = target: Nuclear receptor subfamily 4 group A member 2 (Homo sapiens) (UniProt P43354); experiment: Modulation of full length human Nurr1 expressed in PC12 cells co-transfected with luciferase reporter plasmid harboring NBRE response element assessed as increase in luciferase activity at 100 uM incubated for 18 hrs by luciferase reporter gene assay; conditions: PC-12, filed as modulator
Nuclear receptor subfamily 4 group A member 2 (Homo sapiens), sequence (P43354 whole entry): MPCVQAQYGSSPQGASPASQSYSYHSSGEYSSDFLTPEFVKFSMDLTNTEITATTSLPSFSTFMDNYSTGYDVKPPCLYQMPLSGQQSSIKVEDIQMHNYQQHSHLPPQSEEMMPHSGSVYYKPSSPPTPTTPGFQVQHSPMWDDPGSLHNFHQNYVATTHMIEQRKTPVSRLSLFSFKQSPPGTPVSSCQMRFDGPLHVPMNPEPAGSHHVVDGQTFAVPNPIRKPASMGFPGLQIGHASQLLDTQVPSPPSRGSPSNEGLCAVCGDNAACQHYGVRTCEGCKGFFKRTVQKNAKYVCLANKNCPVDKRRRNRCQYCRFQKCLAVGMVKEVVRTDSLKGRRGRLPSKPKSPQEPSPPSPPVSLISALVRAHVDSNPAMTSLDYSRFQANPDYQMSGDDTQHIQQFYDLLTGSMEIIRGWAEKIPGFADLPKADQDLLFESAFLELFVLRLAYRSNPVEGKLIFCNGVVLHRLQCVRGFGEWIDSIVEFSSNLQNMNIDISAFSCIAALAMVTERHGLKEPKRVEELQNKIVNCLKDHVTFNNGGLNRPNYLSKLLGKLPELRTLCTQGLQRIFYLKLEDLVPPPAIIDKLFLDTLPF
Procedure, shortened: (§1)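 Here PC12 cells (FK-12 medium, 15% horse serum, 2.5% FBS, 37°C, 5% CO2) received full-length Nurr1 (2 μg) without RXRα, plus 3xNBRE- or 3xNurRE-luciferase reporter (6 μg), for 18 h. Cells were replated at 10,000/well for 4 h, then treated with ligand or vehicle in quadruplicate for 18 h. Luciferase luminescence was normalized to vehicle-treated cells. Results are mean ± s.e.m. (n=4) from 2 independent experiments, with one-way ANOVA against vehicle.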

PC-12 [2] = experiment: Modulation of Gal4-fused VP16 expressed in PC12 cells co-transfected with UAS repoter gene assessed as increase in luciferase activity at 0.01 to 100 uM incubated for 18 hrs by luciferase reporter gene assay; conditions: Human alphaherpesvirus 2, filed as modulator, dose 0.01-100 µM
Procedure, shortened: (§2)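 Cells in 10-cm dishes were transfected with Gal4-VP16 expression plasmid (2 μg) plus 5xUAS-luciferase reporter (2 μg) for 18 h. They were replated at 10,000 cells/well for 4 h, then given ligand or vehicle (water, ethanol or DMSO) in quadruplicate for 18 h. Luciferase was read with Britelite Plus. Fold change is versus vehicle-treated cells, with one-way ANOVA versus vehicle.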

HEK-293T = experiment: Cytotoxicity in human HEK293T cells assessed as reduction in cell viability at 0.01 to 100 uM incubated for 18 hrs by Cell Titer-Glo assay; conditions: dose 0.01-100 µM
Procedure, shortened: (§3)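 Cells seeded at 1.5 million per 10-cm dish. Next day they were replated at 10,000 cells/well and rested 4 h. Ligand or vehicle (water, ethanol or DMSO, by ligand) was added in dose-response format in quadruplicate. After 18 h, viability was read by CellTiter-Glo luminescence. Data are mean ± s.e.m., generally representative of 2 independent experiments. One-way ANOVA versus vehicle.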

SK-N-BE(2) = experiment: Cytotoxicity in human SKNBE2 cells assessed as reduction in cell viability at 0.01 to 100 uM incubated for 18 hrs by Cell Titer-Glo assay; conditions: dose 0.01-100 µM; procedure, shortened: as §3
[3] = target: Nuclear receptor subfamily 4 group A member 2 (Homo sapiens) (UniProt P43354); experiment: Modulation of full length human Nurr1 expressed in HEK293T cells co-transfected with luciferase reporter plasmid harboring NurRE response element assessed as increase in luciferase activity at 100 uM incubated for 18 hrs by luciferase reporter gene assay; conditions: filed as modulator
Procedure, shortened: (§4)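 Full-length Nurr1 plasmid, alone (2 μg) or 1 μg plus full-length RXRα (1 μg), cotransfected with 3xNBRE- or 3xNurRE-luciferase reporter (6 μg) using Lipofectamine 2000, 18 h. Cells replated at 10,000/well for 4 h. Four ligand concentrations, or vehicle (water, ethanol or DMSO), added in quadruplicate for 18 h. Luciferase read. Fold change vs vehicle, mean ± s.e.m., one-way ANOVA vs vehicle.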

[4] = target: Nuclear receptor subfamily 4 group A member 2 (Homo sapiens) (UniProt P43354); experiment: Modulation of full length human Nurr1 expressed in HEK293T cells co-transfected with RXRalpha and luciferase reporter plasmid harboring NBRE response element assessed as increase in luciferase activity at 100 uM incubated for 18 hrs by luciferase reporter gene assay; conditions: filed as modulator; procedure, shortened: as §4
[5] = target: Nuclear receptor subfamily 4 group A member 2 (Homo sapiens) (UniProt P43354); experiment: Modulation of full length human Nurr1 expressed in SKNBE(2) cells co-transfected with RXRalpha and luciferase reporter plasmid harboring NurRE response element assessed as increase in luciferase activity at 100 uM incubated for 18 hrs by luciferase reporter gene assay; conditions: SKNBE2, filed as modulator
Procedure, shortened: (§5)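 SK-N-BE(2)-C cells were kept in 1:1 EMEM/F12 with 10% FBS at 37°C and 5% CO2. They were cotransfected with full-length Nurr1 (1 μg), full-length RXRα (1 μg) and 3xNBRE- or 3xNurRE-luc reporter (6 μg) for 18 h, replated at 10,000 cells/well for 4 h, and then treated with ligand or vehicle in quadruplicate for 18 h. The readout was luciferase luminescence as fold over vehicle, reported as mean ± s.e.m. (n=4) from 2 independent experiments, one-way ANOVA.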

PC-12 [6] = experiment: Cytotoxicity in rat PC-12 cells assessed as reduction in cell viability at 0.01 to 100 uM incubated for 18 hrs by Cell Titer-Glo assay; conditions: pc-12, 18 h, dose 0.01-100 µM; procedure, shortened: as §3
[7] = target: Nuclear receptor subfamily 4 group A member 2 (Homo sapiens) (UniProt P43354); experiment: Modulation of full length human Nurr1 expressed in PC12 cells co-transfected with RXRalpha and luciferase reporter plasmid harboring NurRE response element assessed as increase in luciferase activity at 100 uM incubated for 18 hrs by luciferase reporter gene assay; conditions: PC-12, filed as modulator
Procedure, shortened: (§6)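 PC12 cells were grown at 37°C and 5% CO2 in […] medium with 15% horse serum and 2.5% FBS. They were transfected with full-length Nurr1 (1 μg) plus full-length RXRα (1 μg) and 3xNBRE- or 3xNurRE-luciferase reporter (6 μg) for 18 h, then replated at 10,000 cells/well for 4 h. Ligand or vehicle (water, ethanol or DMSO) was added in quadruplicate for 18 h. Luminescence was read as fold change over vehicle. Results are mean ± s.e.m., n=4, from 2 independent experiments, analysed by one-way ANOVA against vehicle.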

[8] = target: Nuclear receptor subfamily 4 group A member 2 (Homo sapiens) (UniProt P43354); experiment: Modulation of full length human Nurr1 expressed in SKNBE(2) cells co-transfected with luciferase reporter plasmid harboring NBRE response element assessed as increase in luciferase activity at 100 uM incubated for 18 hrs by luciferase reporter gene assay; conditions: SKNBE2, filed as modulator
Procedure, shortened: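 Transfection of SK-N-BE(2)-C cells (1:1 EMEM/F12, 10% FBS, 37°C, 5% CO2) used full-length Nurr1 alone (2 μg, no RXRα) with 3xNBRE- or 3xNurRE-luciferase reporter (6 μg) for 18 h. Cells were replated at 10,000/well for 4 h, then exposed to ligand or vehicle in quadruplicate for 18 h. Luminescence was expressed as fold over vehicle, as mean ± s.e.m. (n=4) from 2 independent experiments, one-way ANOVA against vehicle.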

[9] = target: Nuclear receptor subfamily 4 group A member 2 (Homo sapiens) (UniProt P43354); experiment: Modulation of full length human Nurr1 expressed in SKNBE(2) cells co-transfected with RXRalpha and luciferase reporter plasmid harboring NBRE response element assessed as increase in luciferase activity at 100 uM incubated for 18 hrs by luciferase reporter gene assay; conditions: SKNBE2, filed as modulator; procedure, shortened: as §5
[10] = target: Nuclear receptor subfamily 4 group A member 2 (Homo sapiens) (UniProt P43354); experiment: Modulation of full length human Nurr1 expressed in PC12 cells co-transfected with RXRalpha and luciferase reporter plasmid harboring NBRE response element assessed as increase in luciferase activity at 100 uM incubated for 18 hrs by luciferase reporter gene assay; conditions: PC-12, filed as modulator; procedure, shortened: as §6
[11] = target: Nuclear receptor subfamily 4 group A member 2 (Homo sapiens) (UniProt P43354); experiment: Modulation of full length human Nurr1 expressed in PC12 cells co-transfected with luciferase reporter plasmid harboring NurRE response element assessed as increase in luciferase activity at 100 uM incubated for 18 hrs by luciferase reporter gene assay; conditions: PC-12, filed as modulator; procedure, shortened: as §1
[12] = target: Nuclear receptor subfamily 4 group A member 2 (Homo sapiens) (UniProt P43354); experiment: Modulation of full length human Nurr1 expressed in HEK293T cells co-transfected with RXRalpha and luciferase reporter plasmid harboring NurRE response element assessed as increase in luciferase activity at 100 uM incubated for 18 hrs by luciferase reporter gene assay; conditions: filed as modulator; procedure, shortened: as §4
[13] = target: Nuclear receptor subfamily 4 group A member 2 (Homo sapiens) (UniProt P43354); experiment: Modulation of full length human Nurr1 expressed in SKNBE(2) cells co-transfected with luciferase reporter plasmid harboring NurRE response element assessed as increase in luciferase activity at 100 uM incubated for 18 hrs by luciferase reporter gene assay; conditions: SKNBE2, filed as modulator
[14] = target: Nuclear receptor subfamily 4 group A member 2 (Homo sapiens) (UniProt P43354); experiment: Modulation of full length human Nurr1 expressed in HEK293T cells co-transfected with luciferase reporter plasmid harboring NBRE response element assessed as increase in luciferase activity at 100 uM incubated for 18 hrs by luciferase reporter gene assay; conditions: filed as modulator; procedure, shortened: as §4
HEK293T = experiment: Modulation of Gal4-fused VP16 expressed in HEK293T cells co-transfected with UAS repoter gene assessed as increase in luciferase activity at 0.01 to 100 uM incubated for 18 hrs by luciferase reporter gene assay; conditions: Human alphaherpesvirus 2, filed as modulator, dose 0.01-100 µM; procedure, shortened: as §2

COCCOCc1ccc(-c2cc3onc(-c4ccccc4)c3c(=O)n2C)cc1
Activity [1]: Active
Activity (PC-12 [2]): Active
Activity (HEK-293T): Non-Toxic
Activity (SK-N-BE(2)): Non-Toxic
Activity [3]: Active
Activity [4]: Active
Activity [5]: Active
Activity (PC-12 [6]): Non-Toxic
Activity [7]: Active
Activity [8]: Active
Activity [9]: Active
Activity [10]: Active
Activity [11]: Active
Activity [12]: Active
Activity [13]: Active
Activity [14]: Active
Activity (HEK293T): Active
